Measurements reported in ChEMBL document CHEMBL2429796, “Discovery and synthesis of novel benzofurazan derivatives as inhibitors of influenza A virus” (Bioorg Med Chem Lett, 2013).
The source made the active and inactive calls. No cut-off for these calls is given here.

What follows are compounds tested on HEK-293T (assay: Inhibition of influenza A virus HA-tagged polymerase acidic protien transfected in HEK293T cells after 24 hrs by ELISA). Conditions: not given.
Format: cell-based

How did the inhibition turn out when `O=[N+]([O-])c1ccc(SCc2ccc(Br)cc2)c2nonc12` was run?
The inhibition was “Active”.

`O=[N+]([O-])c1ccc(Nc2ccccc2O)c2nonc12` was tested. Which inhibition did it give?
Its inhibition is “Active”.

How did the inhibition turn out when `O=[N+]([O-])c1ccc(Sc2ccc(F)cc2)c2nonc12` was run?
The inhibition was “Active”.

With `O=[N+]([O-])c1ccc(Nc2ccccc2S)c2nonc12` as the compound, how does the inhibition read?
Its inhibition is “Active”.

For `O=[N+]([O-])c1ccc(Sc2ccc([N+](=O)[O-])c3nonc23)cc1`, which inhibition is on record?
The inhibition was “Active”.

How did the inhibition turn out when `COc1ccc(Oc2ccc([N+](=O)[O-])c3nonc23)cc1` was run?
The inhibition was “Active”.

For `COc1ccc(Sc2ccc([N+](=O)[O-])c3nonc23)cc1`, which inhibition is on record?
The inhibition was “Active”.

Which inhibition does the source give for `O=[N+]([O-])c1ccc(Sc2ccc(Br)cc2)c2nonc12` here?
The inhibition was “Active”.

With `O=[N+]([O-])c1ccc(Oc2cccc(Br)c2)c2nonc12` as the compound, how does the inhibition read?
Its inhibition is “Active”.

Which inhibition does the source give for `O=[N+]([O-])c1ccc(Sc2ccccc2)c2nonc12` here?
Its inhibition is “Active”.

How did the inhibition turn out when `O=Cc1ccc(Oc2ccc([N+](=O)[O-])c3nonc23)cc1` was run?
Its inhibition is “Active”.

With `COc1cccc(Oc2ccc([N+](=O)[O-])c3nonc23)c1` as the compound, how does the inhibition read?
Its inhibition is “Active”.

Which inhibition does the source give for `CNc1ccc(SCc2ccc(OC)cc2)c2nonc12` here?
The inhibition was “Active”.

Which inhibition does the source give for `N#Cc1ccc(Oc2ccc([N+](=O)[O-])c3nonc23)cc1` here?
The inhibition was “Active”.

How did the inhibition turn out when `Nc1cccc(Sc2ccc([N+](=O)[O-])c3nonc23)c1` was run?
The inhibition was “Active”.

With `O=[N+]([O-])c1ccc(Sc2ccccc2Br)c2nonc12` as the compound, how does the inhibition read?
Its inhibition is “Active”.

Which inhibition does the source give for `O=[N+]([O-])c1ccc(SCc2ccc(Cl)cc2)c2nonc12` here?
Its inhibition is “Active”.

With `O=[N+]([O-])c1ccc(Oc2ccc(CCO)cc2)c2nonc12` as the compound, how does the inhibition read?
The inhibition was “Active”.

With `COc1ccc(CSc2ccc(NCc3ccccc3)c3nonc23)cc1` as the compound, how does the inhibition read?
The inhibition was “Active”.

For `O=[N+]([O-])c1cccc(CSc2ccc([N+](=O)[O-])c3nonc23)c1`, which inhibition is on record?
The inhibition was “Active”.

With `COc1ccc(CSc2ccc(Cl)c3nonc23)cc1` as the compound, how does the inhibition read?
Its inhibition is “Active”.

Which inhibition does the source give for `O=[N+]([O-])c1ccc(OCc2ccccc2)c2nonc12` here?
Its inhibition is “Active”.

For `O=[N+]([O-])c1ccc(Nc2ccc(O)cc2)c2nonc12`, which inhibition is on record?
Its inhibition is “Active”.

For `O=[N+]([O-])c1ccc(SCc2ccccc2)c2nonc12`, which inhibition is on record?
Its inhibition is “Active”.

Which inhibition does the source give for `O=[N+]([O-])c1ccc(SCc2ccc(F)cc2)c2nonc12` here?
Its inhibition is “Active”.

`O=[N+]([O-])c1ccc(Sc2ccc(Cl)cc2)c2nonc12` was tested. Which inhibition did it give?
The inhibition was “Active”.

These compounds were tested on Influenza A virus (assay: Antiviral activity against Influenza A virus A/WSN/33(H1N1) infected in MDCK cells after 48 hrs by plaque reduction assay). Conditions: Influenza A virus, A/WSN/1933(H1N1), MDCK, 48 h; read-out: IC50.
Format: functional, organism-based, A/WSN/1933(H1N1)
Procedure, shortened: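 Plaque-reduction assay in MDCK cells infected with influenza A/WSN/33 (H1N1). IC50 was determined only for compounds positive in an ELISA prescreen for binding to the polymerase PA subunit.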

With `O=[N+]([O-])c1ccc(SCc2ccc(Br)cc2)c2nonc12` as the compound, how does the IC50 read?
Its IC50 is no less than 5 µM.

For `O=[N+]([O-])c1ccc(Sc2ccc(F)cc2)c2nonc12`, which IC50 is on record?
Its IC50 is 5 µM.

Which IC50 does the source give for `O=[N+]([O-])c1ccc(Nc2ccccc2S)c2nonc12` here?
Its IC50 is 20 µM.

`O=[N+]([O-])c1ccc(Sc2ccc([N+](=O)[O-])c3nonc23)cc1` was tested. Which IC50 did it give?
Its IC50 is 10 µM.

Which IC50 does the source give for `COc1ccc(Oc2ccc([N+](=O)[O-])c3nonc23)cc1` here?
The IC50 was 30 µM.

How did the IC50 turn out when `O=[N+]([O-])c1ccc(Sc2ccc(Br)cc2)c2nonc12` was run?
Its IC50 is 10 µM.

`O=[N+]([O-])c1ccc(Oc2cccc(Br)c2)c2nonc12` was tested. Which IC50 did it give?
The IC50 was 20 µM.

Which IC50 does the source give for `O=Cc1ccc(Oc2ccc([N+](=O)[O-])c3nonc23)cc1` here?
The IC50 was 20 µM.

Which IC50 does the source give for `Nc1cccc(Sc2ccc([N+](=O)[O-])c3nonc23)c1` here?
The IC50 was 10 µM.

`O=[N+]([O-])c1ccc(Sc2ccccc2Br)c2nonc12` was tested. Which IC50 did it give?
The IC50 was greater than 10 µM.

For `O=[N+]([O-])c1ccc(Oc2ccc(CCO)cc2)c2nonc12`, which IC50 is on record?
The IC50 was 10 µM.

Which IC50 does the source give for `O=[N+]([O-])c1cccc(CSc2ccc([N+](=O)[O-])c3nonc23)c1` here?
Its IC50 is 1 µM.

For `O=[N+]([O-])c1ccc(Sc2ccc(Cl)cc2)c2nonc12`, which IC50 is on record?
Its IC50 is 10 µM.

Same assay, conditions: mdck

`O=[N+]([O-])c1ccc(Nc2ccccc2O)c2nonc12` was tested. Which IC50 did it give?
Its IC50 is “Not Active”.

With `COc1ccc(Sc2ccc([N+](=O)[O-])c3nonc23)cc1` as the compound, how does the IC50 read?
The IC50 was “Not Active”.

Which IC50 does the source give for `O=[N+]([O-])c1ccc(Sc2ccccc2)c2nonc12` here?
Its IC50 is “Not Active”.

Which IC50 does the source give for `COc1cccc(Oc2ccc([N+](=O)[O-])c3nonc23)c1` here?
Its IC50 is “Not Active”.

How did the IC50 turn out when `CNc1ccc(SCc2ccc(OC)cc2)c2nonc12` was run?
Its IC50 is “Not Active”.

How did the IC50 turn out when `N#Cc1ccc(Oc2ccc([N+](=O)[O-])c3nonc23)cc1` was run?
The IC50 was “Not Active”.

Which IC50 does the source give for `O=[N+]([O-])c1ccc(SCc2ccc(Cl)cc2)c2nonc12` here?
Its IC50 is “Not Active”.

With `COc1ccc(CSc2ccc(NCc3ccccc3)c3nonc23)cc1` as the compound, how does the IC50 read?
Its IC50 is “Not Active”.

`COc1ccc(CSc2ccc(Cl)c3nonc23)cc1` was tested. Which IC50 did it give?
The IC50 was “Not Active”.

With `O=[N+]([O-])c1ccc(OCc2ccccc2)c2nonc12` as the compound, how does the IC50 read?
Its IC50 is “Not Active”.

For `O=[N+]([O-])c1ccc(Nc2ccc(O)cc2)c2nonc12`, which IC50 is on record?
The IC50 was “Not Active”.

Which IC50 does the source give for `O=[N+]([O-])c1ccc(SCc2ccccc2)c2nonc12` here?
Its IC50 is “Not Active”.

For `O=[N+]([O-])c1ccc(SCc2ccc(F)cc2)c2nonc12`, which IC50 is on record?
Its IC50 is “Not Active”.

What follows are compounds tested on MDCK (assay: Cytotoxicity against MDCK cells). Conditions: dog.
Format: cell-based, Canis lupus familiaris

With `O=[N+]([O-])c1ccc(SCc2ccc(Br)cc2)c2nonc12` as the compound, how does the Cytotoxic concentration read?
The Cytotoxic concentration was greater than 10 µM.

Which Cytotoxic concentration does the source give for `O=[N+]([O-])c1ccc(Sc2ccc(F)cc2)c2nonc12` here?
Its Cytotoxic concentration is 40 µM.

`O=[N+]([O-])c1ccc(Nc2ccccc2S)c2nonc12` was tested. Which Cytotoxic concentration did it give?
Its Cytotoxic concentration is greater than 80 µM.

For `O=[N+]([O-])c1ccc(Sc2ccc([N+](=O)[O-])c3nonc23)cc1`, which Cytotoxic concentration is on record?
Its Cytotoxic concentration is 40 µM.

For `COc1ccc(Oc2ccc([N+](=O)[O-])c3nonc23)cc1`, which Cytotoxic concentration is on record?
The Cytotoxic concentration was 60 µM.

Which Cytotoxic concentration does the source give for `COc1ccc(Sc2ccc([N+](=O)[O-])c3nonc23)cc1` here?
Its Cytotoxic concentration is 40 µM.

`O=[N+]([O-])c1ccc(Sc2ccc(Br)cc2)c2nonc12` was tested. Which Cytotoxic concentration did it give?
The Cytotoxic concentration was 40 µM.

`O=[N+]([O-])c1ccc(Oc2cccc(Br)c2)c2nonc12` was tested. Which Cytotoxic concentration did it give?
Its Cytotoxic concentration is greater than 40 µM.

With `O=[N+]([O-])c1ccc(Sc2ccccc2)c2nonc12` as the compound, how does the Activity read?
The Activity was 20 µM.

For `O=Cc1ccc(Oc2ccc([N+](=O)[O-])c3nonc23)cc1`, which Cytotoxic concentration is on record?
Its Cytotoxic concentration is greater than 40 µM.

With `Nc1cccc(Sc2ccc([N+](=O)[O-])c3nonc23)c1` as the compound, how does the Cytotoxic concentration read?
Its Cytotoxic concentration is 40 µM.

With `O=[N+]([O-])c1ccc(Sc2ccccc2Br)c2nonc12` as the compound, how does the Cytotoxic concentration read?
Its Cytotoxic concentration is 40 µM.

`O=[N+]([O-])c1ccc(Oc2ccc(CCO)cc2)c2nonc12` was tested. Which Cytotoxic concentration did it give?
The Cytotoxic concentration was 20 µM.

Which Cytotoxic concentration does the source give for `O=[N+]([O-])c1cccc(CSc2ccc([N+](=O)[O-])c3nonc23)c1` here?
The Cytotoxic concentration was 20 µM.

How did the Activity turn out when `O=[N+]([O-])c1ccc(SCc2ccccc2)c2nonc12` was run?
Its Activity is 20 µM.

`O=[N+]([O-])c1ccc(SCc2ccc(F)cc2)c2nonc12` was tested. Which Cytotoxic concentration did it give?
The Cytotoxic concentration was 20 µM.

`O=[N+]([O-])c1ccc(Sc2ccc(Cl)cc2)c2nonc12` was tested. Which Cytotoxic concentration did it give?
Its Cytotoxic concentration is 40 µM.
